In ChEMBL document CHEMBL2169742, “Design, synthesis, and biological evaluation of novel transrepression-selective liver X receptor (LXR) ligands with 5,11-dihydro-5-methyl-11-methylene-6H-dibenz[b,e]azepin-6-one skeleton” (J Med Chem, 2012):
pEC50, pIC50: −log10 of the molar value. Activity calls are given as the source filed them. No cut-off for these calls is given here.

What was measured:
[1] = molecular target: Liver X receptor (Homo sapiens) (UniProt Q13133+P55055); assay: Transrepressional activity at LXR in human TPA-activated THP1 cells assessed as inhibition of LPS-induced IL6 production at 30 uM incubated for 6 hrs prior to LPS-challenge measured after 18 hrs by ELISA; type: cell-based; conditions: THP-1
Summary of the method: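 THP-1 cells were differentiated with 10 nM TPA for 48 h, then replated at 3 × 10⁴/well. They were pretreated with sample for 6 h before LPS (100 ng/mL). Supernatant IL-6 was measured by ELISA after 18 h.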

[2] = molecular target: T1, Oxysterols receptor LXR-alpha (Homo sapiens, UniProt Q13133); assay: Transactivational agonist activity at human LXRalpha transfected in HEK293 cells expressing CMX-Gal4N assessed as luciferase activity at 30 uM after 16 hrs by reporter gene assay; type: cell-based; conditions: hek293, 16 h
T1 sequence (Q13133 whole entry): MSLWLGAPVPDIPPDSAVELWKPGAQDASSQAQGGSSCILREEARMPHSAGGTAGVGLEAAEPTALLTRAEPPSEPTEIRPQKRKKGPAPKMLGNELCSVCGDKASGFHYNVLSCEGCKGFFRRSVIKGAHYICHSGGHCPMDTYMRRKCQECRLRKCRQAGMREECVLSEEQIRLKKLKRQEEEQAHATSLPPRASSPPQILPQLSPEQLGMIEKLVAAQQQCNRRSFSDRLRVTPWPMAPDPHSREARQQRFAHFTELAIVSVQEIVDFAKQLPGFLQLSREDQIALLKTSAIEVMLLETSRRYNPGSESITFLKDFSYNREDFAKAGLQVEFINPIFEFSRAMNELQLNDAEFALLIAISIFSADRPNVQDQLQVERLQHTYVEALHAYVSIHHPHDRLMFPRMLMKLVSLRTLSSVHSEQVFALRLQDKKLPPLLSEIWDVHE

[3] = molecular target: T1, Oxysterols receptor LXR-alpha; assay: Transactivational antagonist activity at human LXRalpha transfected in HEK293 cells expressing CMX-Gal4N assessed as inhibition of T1317-induced luciferase activity after 16 hrs by reporter gene assay; type: functional, cell-based
[4] = molecular target: T2, Oxysterols receptor LXR-beta (Homo sapiens) (UniProt P55055); assay: Transactivational antagonist activity at human LXRbeta transfected in HEK293 cells expressing CMX-Gal4N assessed as inhibition of T1317-induced luciferase activity at 30 uM after 16 hrs by reporter gene assay; type: functional, cell-based
T2 sequence (whole entry): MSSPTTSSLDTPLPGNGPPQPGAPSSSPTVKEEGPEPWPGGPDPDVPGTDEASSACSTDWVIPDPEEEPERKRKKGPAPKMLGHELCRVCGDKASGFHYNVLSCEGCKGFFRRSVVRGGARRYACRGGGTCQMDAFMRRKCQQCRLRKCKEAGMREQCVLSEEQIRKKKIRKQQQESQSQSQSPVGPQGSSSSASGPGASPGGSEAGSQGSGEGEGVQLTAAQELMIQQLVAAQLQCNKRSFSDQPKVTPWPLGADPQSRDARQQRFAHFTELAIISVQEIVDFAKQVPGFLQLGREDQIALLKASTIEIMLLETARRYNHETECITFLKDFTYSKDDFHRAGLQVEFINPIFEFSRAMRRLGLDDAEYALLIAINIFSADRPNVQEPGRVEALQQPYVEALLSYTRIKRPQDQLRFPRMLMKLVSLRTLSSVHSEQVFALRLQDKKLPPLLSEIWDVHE
Summary of the method: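 Gal4-hLXRα or Gal4-hLXRβ chimera (15 ng) cotransfected with tk-MH100×4-luc reporter (50 ng) and CMX-β-gal (10 ng) into HEK293 cells by calcium phosphate. From 8 h post-transfection, cells got compound (0.1–30 μM) or DMSO for 16 h. Luciferase was normalized to β-gal, in triplicate.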

[5] = molecular target: T3, Oxysterols receptor LXR-beta (Homo sapiens, UniProt P55055); assay: Transactivational agonist activity at human LXRbeta transfected in HEK293 cells expressing CMX-Gal4N assessed as luciferase activity at 30 uM after 16 hrs by reporter gene assay; type: cell-based; conditions: hek293, 16 h
T3 sequence (P55055 whole entry): T2 sequence (whole entry)

[6] = molecular target: T1, Oxysterols receptor LXR-alpha; assay: Transactivational agonist activity at human LXRalpha transfected in HEK293 cells expressing CMX-Gal4N assessed as luciferase activity after 16 hrs by reporter gene assay relative to N-(4-(1,1,1,3,3,3-hexafluoro-2-hydroxypropan-2-yl)phenyl)-N-methylbenzamide; type: cell-based; conditions: read-out: Efficacy
[7] = molecular target: T3, Oxysterols receptor LXR-beta; assay: Transactivational agonist activity at human LXRbeta transfected in HEK293 cells expressing CMX-Gal4N assessed as luciferase activity after 16 hrs by reporter gene assay; type: cell-based
Summary of the method: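 Gal4-hLXRα or Gal4-hLXRβ chimera (15 ng) cotransfected with tk-MH100×4-luc reporter (50 ng) and CMX-β-gal (10 ng) into HEK293 cells by calcium phosphate. Luciferase was normalized to β-gal, in triplicate.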

[8] = molecular target: T3, Oxysterols receptor LXR-beta; assay: Transactivational agonist activity at human LXRbeta transfected in HEK293 cells expressing CMX-Gal4N assessed as luciferase activity after 16 hrs by reporter gene assay relative to N-(4-(1,1,1,3,3,3-hexafluoro-2-hydroxypropan-2-yl)phenyl)-N-methylbenzamide; type: cell-based; conditions: read-out: Efficacy
[9] = molecular target: T1, Oxysterols receptor LXR-alpha; assay: Transactivational agonist activity at human LXRalpha transfected in HEK293 cells expressing CMX-Gal4N assessed as luciferase activity after 16 hrs by reporter gene assay; type: cell-based
[10] = molecular target: T3, Oxysterols receptor LXR-beta; assay: Transactivational antagonist activity at human LXRbeta transfected in HEK293 cells expressing CMX-Gal4N assessed as inhibition of T1317-induced luciferase activity after 16 hrs by reporter gene assay; type: functional, cell-based
[11] = Permeability from apical to basal side of human Caco2 cells at 10 uM; type: ADME, cell-based; conditions: Caco-2, read-out: permeability
Summary of the method: (§1)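 Colchicine and ranitidine were low-permeability controls, propranolol the high-permeability control, labetalol the P-gp substrate control.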

[12] = Metabolic stability in human liver microsomes assessed as compound remaining at 0.1 uM by LC-MS/MS analysis; type: ADME, Microsome; conditions: read-out: Stability
Summary of the method: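 Human liver microsomes were incubated with compound at 0.1 μM. Percent parent remaining was quantified by LC/MS/MS; imipramine, propranolol, terfenadine and verapamil served as controls.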

[13] = Apparent permeability from apical to basal side of human Caco2 cells at 10 uM; type: ADME, cell-based; conditions: Caco-2; summary of the method: as §1
[14] = system: Peritoneal macrophage cell; assay: Inhibition of LPS-induced IL-6 production in LXRalpha,LXRbeta-deficient C57BL/6J mouse peritoneal macrophages at 10 uM incubated for 6 hrs prior to LPS-challenge measured after 18 hrs by ELISA; type: functional, cell-based
Summary of the method: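 Thioglycollate-elicited peritoneal macrophages came from 8–10-week LXRα/β-null mice on C57BL/6J background, harvested 4 days post-injection. They were adhered, rested 24 h and plated at 2 × 10⁵/well, then pretreated with compound 6 h before LPS 10 ng/mL. Supernatant mIL-6 was measured by ELISA after 18 h; means ± SE of ≥3 independent measurements, ANOVA.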

[15] = molecular target: T1, Oxysterols receptor LXR-alpha; assay: Transactivational agonist activity at human LXRalpha transfected in HEK293 cells coexpressing CMX-Gal4N-SRC1 assessed as SRC1 recruitment at 10 uM after 16 hrs by mammalian two-hybrid assay; type: cell-based; conditions: hek293, 16 h
Summary of the method: (§2)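 Mammalian two-hybrid in HEK293 cells by calcium phosphate cotransfection: CMX-VP16N-hLXRα, Gal4N-fused SRC1, DRIP205, NCoR or SMRT (15 ng), tk-MH100×4-luc (50 ng) and CMX-β-gal (10 ng). Compound or DMSO added 8 h after transfection for 16 h. Luciferase was normalized to β-galactosidase, in triplicate.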

[16] = molecular target: T4, Oxysterols receptor LXR-alpha (Homo sapiens) (UniProt Q13133); assay: Transactivational antagonist activity at human LXRalpha transfected in HEK293 cells coexpressing CMX-Gal4N-SMRT assessed as SMRT recruitment after 16 hrs by reporter gene assay; type: functional, cell-based; summary of the method: as §2
T4 sequence (whole entry): T1 sequence (Q13133 whole entry)

[17] = molecular target: T4, Oxysterols receptor LXR-alpha (Homo sapiens); assay: Transactivational antagonist activity at human LXRalpha transfected in HEK293 cells coexpressing CMX-Gal4N-NCoR assessed as NCoR recruitment after 16 hrs by reporter gene assay; type: functional, cell-based; summary of the method: as §2
[18] = molecular target: T1, Oxysterols receptor LXR-alpha; assay: Transactivational agonist activity at human LXRalpha transfected in HEK293 cells coexpressing CMX-Gal4N-DRIP205 assessed as DRIP205 recruitment at 10 uM after 16 hrs by mammalian two-hybrid assay; type: cell-based; conditions: hek293, 16 h; summary of the method: as §2
[19] = Binding affinity to GST at 1 uM after 1 hr by fluorescence polarization assay
Summary of the method: (§3)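 Fluorescence polarization binding: full-length GST-hLXRα or GST was expressed in E. coli Rosetta(DE3) (0.4 mM IPTG, 15 °C, 24 h) and purified on glutathione resin. Protein dilutions, or 1 μM protein with competitor, were incubated with fluorescent probe 23 (1 μM) for 1 h at 0 °C. Buffer was 50 mM Tris-HCl, 10 mM reduced glutathione, pH 8.0; excitation 400 nm, emission 500 nm.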

[20] = molecular target: T4, Oxysterols receptor LXR-alpha (Homo sapiens); assay: Binding affinity to human GST-tagged LXRalpha expressed in Escherichia coli BL21(DE3) at 1 uM after 1 hr by fluorescence polarization assay; summary of the method: as §3

| Compound | Activity [2] | pIC50 [3] | Activity [5] | pIC50 [10] | other results |
| --- | --- | --- | --- | --- | --- |
| Cn1c(=O)c2ccccc2c2cc(C(O)(C(F)(F)F)C(F)(F)F)ccc21 | Not Active | 5.39 | Not Active | – | inhibition [1]: inactive; inhibition [4]: inactive |
| CN(C(=O)c1ccccc1)c1ccc(C(O)(C(F)(F)F)C(F)(F)F)cc1 | – | – | – | – | Emax [6]: 100%; pEC50 [7]: 6.74; Emax [8]: 100%; pEC50 [9]: 6.20 |
| C=C1c2ccc(-c3ccc(C(=O)O)cc3)cc2C(=O)N(C)c2ccc(CC)cc21 | Not Active | 5.89 | Not Active | 5.02 | inhibition [1]: inactive |
| C=C1c2ccccc2C(=O)N(C)c2ccc(CO)cc21 | Not Active | < 5.00 | Not Active | < 5.00 | – |
| CN1C(=O)c2ccccc2Oc2cc(C(O)(C(F)(F)F)C(F)(F)F)ccc21 | – | – | – | – | Emax [6]: 12%; pEC50 [7]: 5.57; Emax [8]: 49%; pEC50 [9]: 5.38 |
| C=C1c2ccccc2C(=O)N(C)c2ccc(C(C)=O)cc21 | Not Active | 5.31 | Not Active | 5.12 | – |
| C=C1c2ccc(-c3cccc(CC(=O)O)c3)cc2C(=O)N(C)c2ccc(CC)cc21 | Not Active | 4.68 | Not Active | 4.57 | – |
| [CH2-]c1c2ccccc2c(=O)[n+](C)c2ccc([N+](=O)[O-])cc12 | Not Active | 5.21 | Not Active | 4.89 | – |
| C=C1c2ccccc2C(=O)N(C)c2ccc(O)cc21 | – | – | – | – | Papp A→B at 10 µM [11]: 84.3 ×10⁻⁶ cm/s; remaining at 0.1 µM [12]: 87.8%; Papp A→B at 10 µM [13]: ≥ 20 ×10⁻⁶ cm/s |
| CN1C(=O)c2ccccc2CCc2cc(C(O)(C(F)(F)F)C(F)(F)F)ccc21 | – | – | – | – | Emax [6]: 117%; pEC50 [7]: 6.59; Emax [8]: 108%; pEC50 [9]: 6.04 |
| C=C1c2ccccc2C(=O)N(C)c2ccc(C)cc21 | Not Active | < 5.00 | Not Active | < 5.00 | – |
| COc1ccc(CCc2ccc(N3C(=O)c4ccc(N(C)C)cc4C3=O)cc2)cc1 | – | – | – | – | Activity [19]: inactive; Activity [20]: Active |
| C=C1c2ccccc2C(=O)N(C)c2ccc(C(C)C)cc21 | Not Active | 5.77 | Not Active | < 5.00 | – |

The next lines start with results.

| Activity [2] | pIC50 [3] | Activity [5] | pIC50 [10] | Compound | other results |
| --- | --- | --- | --- | --- | --- |
| Not Active | < 4.52 | Not Active | < 4.52 | C=C1c2ccccc2C(=O)N(C)c2ccc(CCCCCCCCCCCC)cc21 | inhibition [1]: inactive |
| Not Active | < 4.52 | Not Active | < 4.52 | C=C1c2ccc(-c3cccc(C(=O)O)c3)cc2C(=O)N(C)c2ccc(CC)cc21 | inhibition [1]: inactive |
| Not Active | < 5.00 | Not Active | < 5.00 | C=C1c2ccccc2C(=O)N(C)c2ccc(CCCCCC)cc21 | – |
| Not Active | 4.72 | Not Active | 4.57 | C=C1c2ccccc2C(=O)N(C)c2ccc(N)cc21 | – |
| Not Active | 4.85 | Not Active | 4.59 | C=C1c2ccccc2C(=O)N(C)c2ccc(C(=O)O)cc21 | – |
| Not Active | 5.66 | Not Active | 4.82 | C=C1c2ccc(-c3ccc(CC(=O)O)cc3)cc2C(=O)N(C)c2ccc(CC)cc21 | – |
| Not Active | 5.27 | Not Active | < 5.00 | C=C1c2ccccc2C(=O)N(C)c2ccc(C(C)(C)C)cc21 | inhibition [14]: inactive; Activity [15]: Toxic; Activity [16]: Dose-dependent effect; Activity [17]: Dose-dependent effect; Activity [18]: Toxic |
| – | < 5.00 | – | < 5.00 | C=C1c2ccccc2C(=O)N(C)c2ccccc21 | inhibition [1]: inactive |
